Test results reported in ChEMBL document CHEMBL1212711, “Mechanistic and functional insights into fatty acid activation in Mycobacterium tuberculosis” (Nat Chem Biol, 2009).
Values after ≈ are worked out from the molar mass of the structure shown. Active and inactive are the calls of the source. The rule behind the calls is not given here.

Legend:
[1] = test system: Mycobacterium tuberculosis; experiment: Antimicrobial activity against Mycobacterium tuberculosis MC2 assessed as concentration required for 100-fold reduction in bacterial CFU; assay type: functional
Outline: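 Susceptibility followed by CFU counts on plates containing various inhibitor concentrations. MIC99 is taken as the concentration causing a 10^2 reduction in colony forming units.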

[2] = test system: Mycobacterium tuberculosis; experiment: Antimicrobial activity against Mycobacterium tuberculosis H37Rv assessed as degeneration of lipid layer in cell wall by transmission electron microscopy; assay type: functional, organism-based
[3] = test system: Mycobacterium tuberculosis; experiment: Antimicrobial activity against Mycobacterium tuberculosis H37Rv assessed as concentration required for 100-fold reduction in bacterial CFU; assay type: functional
Outline: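 H37Rv culture serially diluted and plated on Middlebrook 7H10 agar with OADC containing various concentrations of the acyl-AMS analogue. Colonies counted after two weeks at 37°C. MIC is the concentration giving a 10^2-fold CFU reduction.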

[4] = test system: Mycobacterium tuberculosis H37Rv; experiment: Stabilization of Mycobacterium tuberculosis H37Rv FAAL28 assessed as protection against proteolysis
Outline: (§1)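 Limited tryptic proteolysis of purified protein in the presence of increasing LAMS concentrations. Protection from fragmentation taken as a sign of binding-induced conformational change.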

[5] = test system: Mycobacterium tuberculosis H37Rv; experiment: Stabilization of Mycobacterium tuberculosis H37Rv FACL19 assessed as protection against proteolysis; outline: as §1
[6] = test system: Mycobacterium tuberculosis; experiment: Antimicrobial activity against Mycobacterium tuberculosis H37Rv assessed decrease in SL-1 biosynthesis by [14C]propionate incorporation assay; assay type: functional, organism-based
Outline: (§2)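 Mid-log H37Rv cultures (10 ml) given 5 μCi ^14C-propionate (methylated lipids) or ^14C-acetate (fatty/mycolic acids) plus various LAMS concentrations. Incubated 16 h at 37°C. Mycolic acids and total extractable lipids then analysed.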

[7] = test system: Mycobacterium tuberculosis; experiment: Antimicrobial activity against Mycobacterium tuberculosis H37Rv assessed decrease in mycolic acid biosynthesis by [14C]-acetate incorporation assay; assay type: functional, organism-based; outline: as §2
[8] = test system: Mycobacterium tuberculosis H37Rv; experiment: Binding affinity to Mycobacterium tuberculosis H37Rv FAAL19 assessed as noncovalent protein-ligand interaction by mass spectroscopy
Outline: (§3)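 Purified enzyme–inhibitor (EI*) complex extracted with ethyl acetate. Released acyl-AMS detected by mass spectrometry to test for non-covalent versus covalent binding.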

[9] = test system: Mycobacterium tuberculosis; experiment: Antimicrobial activity against Mycobacterium tuberculosis H37Rv assessed as degeneration of peptidoglycan layer in cell wall by transmission electron microscopy; assay type: functional, organism-based
[10] = test system: Mycobacterium tuberculosis H37Rv; experiment: (§4) Inhibition of Mycobacterium tuberculosis H37Rv FAAL19; conditions: TDE = time-dependent effect
Outline: (§5)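 Purified enzyme pre-incubated with increasing LAMS concentrations, then activity measured by radio-TLC acyl-adenylation assay. Dose-response data fitted to the Morrison tight-binding equation using enzyme concentration to obtain apparent Ki.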

[11] = test system: Mycobacterium tuberculosis H37Rv; experiment: (§6) Inhibition of Mycobacterium tuberculosis H37Rv FACL28; conditions: TDE = time-dependent effect; outline: as §5
[12] = test system: Mycobacterium tuberculosis H37Rv; experiment: Binding affinity to Mycobacterium tuberculosis H37Rv FACL28 assessed as noncovalent protein-ligand interaction by mass spectroscopy; outline: as §3
[13] = test system: Mycobacterium tuberculosis; experiment: Antimicrobial activity against Mycobacterium tuberculosis H37Rv assessed decrease in PDIM biosynthesis by [14C]propionate incorporation assay; assay type: functional, organism-based; outline: as §2
[14] = test system: Mycobacterium tuberculosis; experiment: Antimicrobial activity against Mycobacterium tuberculosis H37Rv assessed decrease in fatty acid biosynthesis by [14C]-acetate incorporation assay; assay type: functional, organism-based; outline: as §2
[15] = test system: Mycobacterium tuberculosis; experiment: Antimicrobial activity against Mycobacterium tuberculosis H37Rv assessed as reduction in appearance of dense granular cytoplasm by transmission electron microscopy; assay type: functional, organism-based
[16] = test system: Mycobacterium tuberculosis; experiment: Antimicrobial activity against Mycobacterium tuberculosis H37Rv assessed as occurrence of irregular cell shape by transmission electron microscopy; assay type: functional, organism-based
Rhodococcus sp. = experiment: Activity at Rhodococcus sp. FAAL expressed in Escherichia coli assessed as palmitoyl-CoA formation at 1 mM by TLC method
Outline: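 Recombinant Rhodococcus ro_4064 protein expressed in E. coli, assayed cell-free with palmitic acid as substrate, with or without 1 mM CoASH. Products separated by TLC and detected by autoradiography.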

[17] = test system: Mycobacterium tuberculosis H37Rv; experiment: Activity at Mycobacterium tuberculosis H37Rv FACL19 assessed as acy-CoA formation by radio-TLC assay
[18] = test system: Mycobacterium tuberculosis H37Rv; experiment: Activity at Mycobacterium tuberculosis H37Rv FAAL28 assessed as conversion of lauroyl-AMP to lauryl-CoA by radio-TLC assay
[19] = as §4; outline: as §5
[20] = as §6; outline: as §5

Question: What does the source list for `CCCCCCCCCCCC(=O)NS(=O)(=O)OC[C@H]1O[C@@H](n2cnc3c(N)ncnc32)[C@H](O)[C@@H]1O`?
Answer: MIC99 [1]: 215 µM (≈ 114 µg/mL); Activity [2]: Active; MIC99 [3]: 100 µM (≈ 52.9 µg/mL); Activity [4]: Dose-dependent effect; Activity [5]: Dose-dependent effect; Activity [6]: Active; Activity [7]: Dose-dependent effect; Activity [8]: Active; Activity [9]: Active; inhibition [10]: tde; inhibition [11]: tde; Km [12]: 24 µM; Activity [13]: Active; Activity [14]: inactive; Activity [15]: Active; Activity [16]: Active

Question: Which Activity (Rhodococcus sp.) does the source give for `CC(C)(COP(=O)(O)OP(=O)(O)OC[C@H]1O[C@@H](n2cnc3c(N)ncnc32)[C@H](O)[C@@H]1OP(=O)(O)O)[C@@H](O)C(=O)NCCC(=O)NCCS` [COENZYME_A] here?
Answer: Its Activity is “inactive”.

Question: What about the Activity [17] of the same molecule?
Answer: Its Activity is “Active”.

Question: And the Activity [18]?
Answer: Its Activity is “inactive”.

Question: What about the IC50 [19] of the same molecule?
Answer: The IC50 was 1250 nM.

Question: What about the Ki ([19]; read-out: Ki(app)) of the same molecule?
Answer: The Ki was 4900 nM.

Question: And the IC50 [20]?
Answer: The IC50 was 1200 nM.
